According to ChEMBL document CHEMBL1123118, “Substrate probes for the mechanism of aromatic hydroxylation catalyzed by cytochrome P-450: selectively deuterated analogues of warfarin” (J Med Chem, 1985):

Legend:
Rattus norvegicus [1] = species: Rattus norvegicus; test: Amount of deuterium retained was reported after normal workup in beta-naphthoflavone-treated male rats with the substrate rac 7-D; type: ADME, organism-based
Procedure, shortened: (§1)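 Liver microsomes from male Sprague-Dawley rats (140–160 g), untreated or pretreated with phenobarbital or β-naphthoflavone; protein set to 10 mg/mL. The 1-mL mix held substrate, an NADP+/glucose 6-phosphate/MgCl2 cofactor solution, glucose-6-phosphate dehydrogenase and microsomes in 0.05 M phosphate pH 7.4. It ran 10 min at 37 °C, in duplicate. Hydroxywarfarins were measured by capillary GC-MS, and % deuterium retention was calculated as product over substrate incorporation.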

Rattus norvegicus [2] = species: Rattus norvegicus; test: Amount of deuterium retained was reported after reincubation followed by normal workup in phenobarbital treated male rats; type: ADME, organism-based
Rattus norvegicus [3] = species: Rattus norvegicus; test: Amount of deuterium retained was reported after reincubation followed by normal workup in phenobarbital treated male rats with rac 8-D; type: ADME, organism-based
Rattus norvegicus [4] = species: Rattus norvegicus; test: Compound incubated with microsomal preparations from beta-naphthoflavone-treated male rats with the substrate rac 7-D and the amount of deuterium retained was reported after reincubation followed by normal workup; type: ADME
Rattus norvegicus [5] = species: Rattus norvegicus; test: Compound incubated with microsomal preparations from phenobarbital treated male rats with the substrate rac 8-D and the amount of deuterium retained was reported after normal workup; type: ADME; procedure, shortened: as §1
Rattus norvegicus [6] = species: Rattus norvegicus; test: Amount of deuterium retained was reported after normal workup in rats; type: ADME, organism-based; procedure, shortened: as §1

Structure (SMILES)	Deuterium retention (Rattus norvegicus [1]) [%]	Deuterium retention (Rattus norvegicus [2]) [%]	Deuterium retention (Rattus norvegicus [3]) [%]	Deuterium retention (Rattus norvegicus [4]) [%]	Deuterium retention (Rattus norvegicus [5]) [%]	Deuterium retention (Rattus norvegicus [6]) [%]
CC(=O)CC(c1ccccc1)c1c(O)oc2ccc(O)cc2c1=O (centres undefined)	84	65	89	84	90	66
CC(=O)CC(c1ccccc1)c1c(O)oc2cc(O)ccc2c1=O (centres undefined)	52	76	83	50	84	76
CC(=O)CC(c1ccc(O)cc1)c1c(O)oc2ccccc2c1=O (centres undefined)	86	85	91	83	92	84
CC(=O)CC(c1ccccc1)c1c(O)oc2c(O)cccc2c1=O (centres undefined)	76	83	58	76	58	82
